Among the data in PubChem BioAssay AID821 (SRMLSC, 2007) are viability values, retold here.

What is called viability is a read-out of living cells in per cent, often relative to untreated cells.

Active and inactive are the calls of the source.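 Rule for the calls: active = compounds whose fitted half-maximal concentration for reducing fibroblast viability is 100 µM or lower; inactive = the rest.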

This assay is described as follows: inhibition of LL 47 lung fibroblast growth, concentration-response curve, selectivity screen for endothelial cell growth inhibitor project, cellular system, ATP luminescence readout (AID 821).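 Note: 100% = median of untreated cell-only wells and 0% = no luminescence.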 The settings on record: LL 47 lung fibroblast viability, ATP luminescence; at 20 µM (top of the series). The essentials: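 Assay system: LL 47 human lung fibroblasts; Compound: dose series 0.039–20 µM final, 0.2% DMSO; Schedule: 72 h compound treatment at 37 °C after overnight attachment; Technique: CellTiter-Glo luminescence; Evaluation: percent viability relative to untreated wells, EC50 via 4-parameter fit.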

Regarding `Cc1ccc(N=Nc2c(C)[nH][nH]c2=O)c(C)c1`, the viability is 97.6% (inactive).
The value for `CCOc1cc(N2CCOCC2)c(OCC)cc1NC(=O)COc1ncnc2ccc(Br)cc12` was 100% (inactive); that for `CC(=O)Oc1ccc(N(C(C)=O)S(=O)(=O)c2cccs2)c2ccccc12` was 95.7% (inactive).
The value for `Cc1nn(C)c(C)c1NC(=O)CSc1nc(C2CC2)nc2c1cnn2-c1ccccc1` was 108% (inactive).
The value for `Cc1ccc2[nH]c3c(NCc4ccco4)ncnc3c2c1` was 85.1% (inactive).
`CC1(C)Cc2c(C#N)c(SCC(=O)c3ccccc3)nc(N3CCOCC3)c2CO1`: the viability is 90.1% (inactive).
The value for `COc1ccccc1C1CC(c2c(-c3ccccc3)c3cc(Cl)ccc3[nH]c2=O)=NN1S(C)(=O)=O` (configuration not stated) was 83.6% (inactive); that for `CC(C)COc1ccc2[nH]c3c(c2c1)CCCC3=O` was 101% (inactive); that for `CCOc1cc(/C=N\NC(=O)Cn2nc([N+](=O)[O-])cc2C)ccc1OCc1cccc2ccccc12` was 89.7% (inactive).
For `CC(=O)Nc1ccc(S(=O)(=O)N2CCN(c3nc(NC4CCCC4)c4ccccc4n3)CC2)cc1`, the viability was 84.8% (inactive).
Consider `CCOC(=O)N1CCN(C(=O)c2nn(-c3ccc(C)cc3)c(=O)c3c2c2ccccc2n3C)CC1`, for which the viability was 100% (inactive).
Take `COc1ccc2[nH]c(=O)c(CN(C3CCCCC3)C(c3nnnn3Cc3ccco3)C(C)C)cc2c1` (configuration not stated): the viability was 83.2% (inactive).
As for `O=C(NCCC1=CCCCC1)C1CCN(Cc2cnn(-c3ccccc3)c2-n2cccc2)CC1`, the viability was 92.5% (inactive).
As to `CN1C(=O)C(O)(CC(=O)c2cccc(-n3cccc3)c2)c2ccccc21` (configuration not stated), the viability is 93.7% (inactive).
The value for `COc1ccccc1N1CCN(CC(=O)c2c(C)[nH]c3cc(C)ccc23)CC1` was 86.8% (inactive); that for `CCCCC(=O)Nc1ccc(C(=O)Nc2ccc(S(=O)(=O)N3CCCC3)cc2)cc1` was 104% (inactive); that for `CCc1ccc2[nH]c(=O)c(CN(Cc3ccccc3)C(=O)Nc3ccccc3OC)cc2c1` was 88.9% (inactive).
The value for `CC(=O)c1c(C)[nH]c(C(=O)CSc2nnc(-c3ccccc3)n2Cc2ccc3c(c2)OCO3)c1C` was 94.2% (inactive).
For the compound `COc1ccc(OC)c(S(=O)(=O)N(C)CC(=O)N2CCN(c3ccc(F)cc3)CC2)c1`, the viability was 106% (inactive).
Consider `COc1ccc(NC(=O)CSc2nnc(-c3cccs3)n2-c2ccccc2)cc1`, for which the viability is 105% (inactive).
The value for `Cc1nc2c(-c3ccccc3)c(C)[nH]n2c(=O)c1Cl` was 119% (inactive); that for `C=C(C)COc1ccc(-c2n[nH]c(C)c2Oc2ccccc2OC)c(O)c1` was 94.7% (inactive); that for `O=C(NCc1ccc2c(c1)OCO2)C1CCC(CNS(=O)(=O)c2cccc3nsnc23)CC1` (configuration not stated) was 106% (inactive).
The value for `C/C(=N\O)c1ccc2c3ccccc3n(C)c2c1` was 111% (inactive).
Regarding `Cc1ccc(NC(=O)C(C)N2C(=O)c3ccccc3C2=O)cc1` (configuration not stated), the viability is 107% (inactive).
Regarding `CCOC(=O)c1ccc(NC(=O)CCc2nc(-c3cccc(C)c3)no2)cc1`, the viability was 107% (inactive).
The value for `COc1ccc(NC(=O)c2cc3n(n2)C(C(F)(F)F)CC(c2ccc(OC)cc2)N3)cc1` (configuration not stated) was 96.4% (inactive).
The value for `CC(=O)Nc1ccc(S(=O)(=O)NC2=C(N3CCN(Cc4ccccc4)CC3)C(=O)c3ccccc3C2=O)cc1` was 89.8% (inactive); that for `Cc1ccccc1NC(=O)CSC(N)=O` was 110% (inactive).
The value for `COc1ccc(O)c(-c2cc(-c3cccc(Br)c3)n[nH]2)c1` was 86.3% (inactive); that for `Cc1cc(NC(=O)c2cccc(S(=O)(=O)N3CC(c4ccccc4)CC3=O)c2)no1` (configuration not stated) was 98.4% (inactive).
Turning to `Cc1ccc(C)c(C(C)NC(=O)C2C3CCC(O3)C2C(=O)O)c1` (configuration not stated), the viability was 94.5% (inactive).
The value for `CCCC(=O)Nc1cccc(-c2nc3cc(C)c(C)cc3o2)c1` was 104% (inactive); that for `O=C1C2C3C=CC(CO)(O3)C2C(=O)N1c1ccccc1-c1ccccc1` (configuration not stated) was 91.7% (inactive).
On to `COc1cc(OC)cc(C(=O)Nc2ccc(-c3nc4ccccc4o3)cc2)c1`, for which the viability is 107% (inactive).
For the compound `Cc1ccc2c(c1)[nH]c1c(N3CCN(Cc4ccccc4)CC3)ncnc12`, the viability is 88.3% (inactive).
Take `Cc1ccc2c(c1)c1c(n2CC(O)Cn2c(C)nc3ccccc32)CCCC1` (configuration not stated): the viability was 95.1% (inactive).
The value for `COc1cccc(-c2cc(C(=O)Nc3cc(C)n(Cc4ccc(Cl)cc4)n3)no2)c1` was 92% (inactive); that for `Cc1cccc(-c2nc(CN3CCCC(C(=O)NC4CCCCCC4)C3)c(C)o2)c1` (configuration not stated) was 90.9% (inactive); that for `CCN(CC)c1cc(C)c2cc(NC(=O)c3ccc(Br)o3)ccc2n1` was 93% (inactive).
For the compound `CCCOC(=O)c1ccc(Oc2cn[nH]c2-c2ccc(OCC)cc2O)cc1`, the viability was 98.4% (inactive).
For the compound `Cc1ccc(-n2c(Cc3cccs3)nnc2SCC(=O)Nc2ccc(F)c(F)c2)cc1`, the viability is 95.7% (inactive).
For `Cc1cccnc1Nc1nc(-c2ccc(O)cc2O)cs1`, the viability is 94.8% (inactive).
The value for `Cc1ccccc1N1C(=O)CC(Sc2nnc(-c3ccccc3)o2)C1=O` (configuration not stated) was 90.5% (inactive).
The value for `COc1ccc(CCn2c(=S)[nH]c3cc(C(=O)NCc4ccco4)ccc3c2=O)cc1OC` was 108% (inactive); that for `CCc1ccc(NC(=O)CCc2nc3cccnc3n2Cc2ccc(OC)cc2)cc1` was 90.2% (inactive).
For the compound `c1ccc(CSc2nnc(-c3c[nH]c4ccccc34)o2)cc1`, the viability was 102% (inactive).
The value for `Cn1c(-c2ccc3ccccc3n2)nc2cnccc21` was 93.4% (inactive); that for `COc1ccc(CNC(=O)C(C#N)c2nc3ccccc3nc2N2CCN(C)CC2)cc1` (configuration not stated) was 97.9% (inactive); that for `COc1ccc2[nH]cc(C(=O)CN3CCN(C(=O)c4ccco4)CC3)c2c1` was 108% (inactive).
The value for `CC1(C)CC(=O)c2cc(C(=O)NCc3ccco3)c(=O)n(-c3ccc(Cl)cc3)c2C1` was 105% (inactive); that for `O=C(/C=C/NNC(=O)c1ccccc1)c1ccccc1` was 93.2% (inactive).
The value for `CCCc1cc(C(=O)Cc2ccc(F)cc2)c(O)cc1O` was 96.5% (inactive).
On to `CCn1c2c(c3cc(Br)ccc31)CCC/C2=N\O`, for which the viability was 85.2% (inactive).
The value for `O=C(CCC1COc2ccccc2O1)Nc1ccc(Cl)cn1` (configuration not stated) was 95.5% (inactive).
The value for `CCCOc1ccc(-c2nc(C#N)c(NCCCn3ccnc3)o2)cc1` was 90.9% (inactive); that for `CCC(C)NC(=O)c1c(N)n(/N=C/c2ccccn2)c2nc3ccccc3nc12` (configuration not stated) was 116% (inactive).
The value for `COC(=O)c1cc(NC(=O)c2c(Cl)nc3sccn23)cc(C(=O)OC)c1` was 91.8% (inactive).
Consider `Cc1ccc2nc(NC(=O)CSc3ncnc4c3oc3ccccc34)sc2c1`, for which the viability was 113% (inactive).
As to `Cc1cc(Cl)ccc1OCCCC(N)=O`, the viability was 95% (inactive).
The value for `Cc1cc(S(=O)(=O)N2CCN(Cc3ccc4c(c3)OCO4)CC2)cc(C)c1N1CCCC1=O` was 100% (inactive).
With `CCn1c(SCC(N)=O)nnc1-c1ccc2[nH]c(C)c(C)c2c1`, the viability was 99.8% (inactive).
As to `CCCCC[n+]1ccn(C2=C([O-])c3ccccc3C(=O)/C2=N\S(=O)(=O)c2ccccc2)c1`, the viability is 86.4% (inactive).
The value for `CCCOC(=O)c1ccc(Oc2cn[nH]c2-c2ccc(OC)cc2O)cc1` was 86.6% (inactive); that for `COCCn1c(C)cc(C(=O)CSc2nc3ccccc3o2)c1C` was 129% (inactive).
The value for `Cn1nc(C(C)(C)C)cc1C(=O)NCc1ccc(N2CCCC2=O)cc1` was 107% (inactive).
In the case of `CCc1ccc(-c2nc(CN3CCC(C(=O)NCc4ccc(F)cc4)CC3)c(C)o2)cc1`, the viability was 103% (inactive).
Turning to `CCCc1ccc(-c2cc(NC(=O)CSc3n[nH]c(N)n3)n(-c3ccccc3)n2)cc1`, the viability was 100% (inactive).
The value for `Cc1ccc(Cn2c(SCC(=O)Nc3cc(C)on3)nc3ccccc3c2=O)cc1` was 80.1% (inactive); that for `O=C1CSC(c2ccccn2)N1Cc1cn2ccccc2n1` (configuration not stated) was 99.9% (inactive).
The value for `O=C(Nc1cccc(-c2nnc(-c3ccccc3)o2)c1)c1ccc(Br)o1` was 118% (inactive); that for `Nc1nc2ccccc2n1/N=C/c1ccc(-c2ccccc2)o1` was 111% (inactive).
The value for `O=C(Nc1ccc2nn(-c3ccccc3)nc2c1)c1ccc2c(c1)OCO2` was 121% (inactive); that for `O=C(CSc1nnc(-c2cc(-c3cccs3)nc3ccccc23)o1)NC1CCCCC1` was 98.4% (inactive); that for `CC1CC(C)(C)CC2(C1)NC(=S)N(c1ccccc1)N2` (configuration not stated) was 109% (inactive).
Consider `COC(=O)CSc1nc2ccc(NC(=O)CSc3nnnn3Cc3ccccc3)cc2s1`, for which the viability was 108% (inactive).
`O=C1C2=C(NC(=S)NC2c2ccc(Cl)cc2)NC(c2ccc(Cl)cc2)N1c1ccc(Cl)cc1` (configuration not stated): the viability is 99.2% (inactive).
Regarding `COc1ccc(NC(=O)c2ccccc2NC(=O)COc2ccccc2)cc1`, the viability was 93.3% (inactive).
`Cn1c(NC(=O)c2cccc(Cn3cc(Cl)cn3)c2)nc2ccccc21`: the viability is 103% (inactive).
The value for `O=C(CSc1ncnc2c1oc1ccccc12)Nc1nc2ccccc2s1` was 105% (inactive); that for `CC1CCCN(c2oc(-c3cccc4ccccc34)nc2C#N)C1` (configuration not stated) was 99.6% (inactive); that for `O=C(COC(=O)c1cccnc1Nc1cccc(C(F)(F)F)c1)NCc1ccc2c(c1)OCO2` was 130% (inactive).
